# The source made the active and inactive calls. The rule behind the calls is not given here.
# Legend:
# HCC70 = assay: Antiproliferative activity against human HCC70 assessed as cell growth inhibition after 48 hrs by SRB assay; format: functional; details: for CC50: read-out: LC50 (the source's name)
# Method in brief: (§1)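 HCC1937, HCC70 and SJCRH30 cells in RPMI-1640 with 10% FBS and 50 μg/mL gentamicin, 37 °C, 5% CO2, used within 4 months of thaw. Plated cells adhered overnight before 48 h compound exposure (DMSO 0.5% v/v final). Read-out was SRB, with GI50 by nonlinear regression from 3 or 4 experiments ±SEM.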
# HCC1806 = assay: Antiproliferative activity against human HCC1806 assessed as cell growth inhibition after 48 hrs by SRB assay; format: functional; details: for CC50: read-out: LC50 (the source's name)
# Method in brief: (§2)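 A-673 and HCC1806 cells in RPMI-1640 with 5% FBS, 37 °C, 5% CO2, used within 4 months of thaw. Cells were plated and left overnight, then exposed to compounds in DMSO (0.5% v/v final) for 48 h. SRB staining followed, with GI50 fitted by nonlinear regression, as the mean of 3 or 4 experiments ±SEM.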
# A673 = assay: Antiproliferative activity against human A673 assessed as cell growth inhibition after 48 hrs by SRB assay; format: functional; details: for CC50: read-out: LC50 (the source's name); method in brief: as §2
# SJRH30 = assay: Antiproliferative activity against human SJRH30 assessed as cell growth inhibition after 48 hrs by SRB assay; format: functional; method in brief: as §1
# MDA-MB-453 = assay: Antiproliferative activity against human MDA-MB-453 assessed as cell growth inhibition after 48 hrs by SRB assay; format: functional
# Method in brief: (§3)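 MDA-MB-231 and MDA-MB-453 cells in modified IMEM with 5% FBS and 30 μg/mL gentamicin, 37 °C, 5% CO2, used within 4 months of thaw. After overnight adherence, cells had 48 h compound treatment (DMSO 0.5% v/v final). Growth was read by SRB assay, with GI50 from nonlinear regression as the mean of 3 or 4 experiments ±SEM.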
# MDA-MB-231 = assay: Antiproliferative activity against human MDA-MB-231 assessed as cell growth inhibition after 48 hrs by SRB assay; format: functional; details: for CC50: read-out: LC50 (the source's name); method in brief: as §3
# HCC1937 = assay: Antiproliferative activity against human HCC1937 assessed as cell growth inhibition after 48 hrs by SRB assay; format: functional; method in brief: as §1
# [1] = Aqueous solubility of the compound; details: buffer
# Salmon testes DNA [2] = assay: Binding affinity to salmon DNA groove measured after 30 mins by UV based spectroscopic method; format: nucleic-acid assay; details: Salmo salar
# Method in brief: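 Compounds (typically 5–50 μg) in 200 μL water/MeOH were added to 400 μL salmon sperm DNA stock (1 mg/mL in 10 mM Tris, 1 mM EDTA, pH 8.0, 15% glycerol) and incubated 30 min at room temperature. Samples were ultrafiltered (100 kDa, 5000g, 10 °C), and filtrate peak areas (UV 254 nm, LC-PDA-MS/MS) were compared with no-DNA buffer controls.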
# Salmon testes DNA [3] = assay: Covalent binding affinity to salmon DNA measured after 30 mins by UV based spectroscopic method; format: nucleic-acid assay; details: Salmo salar
# Method in brief: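 After 30 min room-temperature incubation with salmon sperm DNA in TE/15% glycerol buffer and 100 kDa ultrafiltration, retained complexes were washed with 30% MeOH (3× 5000g, 10 °C). Ligands were then released with 95% MeOH/1% formic acid for 20 min, refiltered, dried, taken up in MeOH, and analysed by LC-PDA-MS/MS against no-DNA controls.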
compound,measurement,setting,value
COc1cc2c(cc1O)[C@@H](Cc1ccc(O)c(Oc3ccc(C[C@@H]4c5cc(OC)c(OC)cc5CCN4C)cc3)c1)N(C)CC2 [DARUISOLINE],GI50,HCC70,8.8 µM
same,TGI,HCC70,13 µM
same,CC50,HCC70,19 µM
same,GI50,HCC1806,17 µM
same,TGI,HCC1806,27 µM
same,CC50,HCC1806,41 µM
same,GI50,A673,9.2 µM
same,TGI,A673,13 µM
same,CC50,A673,19 µM
same,GI50,SJRH30,3.7 µM
same,TGI,SJRH30,6 µM
same,GI50,MDA-MB-453,9 µM
same,TGI,MDA-MB-453,14 µM
same,GI50,MDA-MB-231,13 µM
same,TGI,MDA-MB-231,19 µM
same,CC50,MDA-MB-231,30 µM
same,GI50,HCC1937,6.9 µM
same,TGI,HCC1937,11 µM
Nc1c2ccccc2nc2ccccc12 [AMINACRINE],solubility,[1],Insoluble
NC[C@@H]1O[C@H](O[C@H]2[C@@H](O)[C@H](O[C@@H]3[C@@H](O)[C@H](N)C[C@H](N)[C@H]3O[C@H]3O[C@H](CN)[C@@H](O)[C@H](O)[C@H]3N)O[C@@H]2CO)[C@H](N)[C@@H](O)[C@@H]1O [FRAMYCETIN],solubility,[1],Soluble
same,Activity,Salmon testes DNA [2],Active
N[C@@H](Cc1ccc(N(CCCl)CCCl)cc1)C(=O)O [MELPHALAN],solubility,[1],Insoluble
same,Activity,Salmon testes DNA [3],Active
CN(C)CCN(Cc1cccs1)c1ccccn1 [METHAPYRILENE],solubility,[1],Insoluble
COc1ccc2cc1Oc1ccc(cc1)C[C@H]1c3cc(c(OC)cc3CCN1C)Oc1c(OC)c(OC)cc3c1[C@H](C2)N(C)CC3 [FANCHININ],GI50,HCC70,3.4 µM
same,TGI,HCC70,5.9 µM
same,CC50,HCC70,11 µM
same,GI50,HCC1806,5.1 µM
same,TGI,HCC1806,8.5 µM
same,CC50,HCC1806,15 µM
same,GI50,A673,4 µM
same,TGI,A673,6 µM
same,CC50,A673,8.9 µM
same,GI50,SJRH30,3 µM
same,TGI,SJRH30,4.3 µM
same,GI50,MDA-MB-453,3.3 µM
same,TGI,MDA-MB-453,4.8 µM
same,GI50,MDA-MB-231,5 µM
same,TGI,MDA-MB-231,7.4 µM
same,CC50,MDA-MB-231,12 µM
same,GI50,HCC1937,4.2 µM
same,TGI,HCC1937,10 µM
O=NN(CCCl)C(=O)NCCCl [CARMUSTINE],solubility,[1],Insoluble
same,Activity,Salmon testes DNA [3],Active
Cc1c2ccncc2c(C)c2c1[nH]c1ccccc12 [ELLIPTECINE],solubility,[1],Insoluble
COc1ccc2cc1Oc1ccc(cc1)C[C@H]1c3c(cc4c(c3Oc3cc5c(cc3OC)CCN(C)[C@@H]5C2)OCO4)CCN1C [CEPHARANTHINE],GI50,HCC70,5.8 µM
same,TGI,HCC70,9.6 µM
same,CC50,HCC70,17 µM
same,GI50,HCC1806,7.2 µM
same,TGI,HCC1806,12 µM
same,CC50,HCC1806,19 µM
same,GI50,A673,4.5 µM
same,TGI,A673,5.8 µM
same,CC50,A673,7.5 µM
same,GI50,SJRH30,3.8 µM
same,TGI,SJRH30,5.7 µM
same,GI50,MDA-MB-453,5.5 µM
same,TGI,MDA-MB-453,7.8 µM
same,GI50,MDA-MB-231,5.3 µM
same,TGI,MDA-MB-231,7.7 µM
same,CC50,MDA-MB-231,12 µM
same,GI50,HCC1937,6 µM
same,TGI,HCC1937,14 µM
